Test results as given in ChEMBL document CHEMBL3593226, “Discovery of small molecules with vasodilating characteristics and adjustable hydrolytic behavior” (Bioorg Med Chem, 2015).
The source made the active and inactive calls.

Experiments:
[1] = test system: Right cardiac atrium; test: Chronotropic activity in electrically-stimulated guinea pig right atrium compound treated every 45 mins by chart recorder analysis; format: functional, tissue-based; details: Cavia porcellus, 0.75 h
Outline: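 Isolated guinea pig right atria, resting tension 10.37 mN. After a 30 min control period, compound added cumulatively to the bath until steady state. Rate change recorded on a chart recorder; solvent-only effect subtracted. Stocks in distilled water or DMSO. Mean ± SEM of 4–5 experiments; paired Student's t-test.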

[2] = Inotropic activity in electrically-stimulated guinea pig papillary muscle compound treated every 45 mins by chart recorder analysis; format: functional, tissue-based; details: Cavia porcellus, 0.75 h
Outline: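 Guinea pig papillary muscles driven electrically at 1 Hz, 3 ms pulses, amplitude 10% above threshold; resting tension 3.92 mN. After a 30 min control period, compound added cumulatively until steady state. Contraction force recorded on a chart recorder; solvent-only effect subtracted. Mean ± SEM of 4–5 experiments; paired t-test.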

[3] = test system: Aorta; test: Vasodilating activity in potassium chloride-mediated precontracted guinea pig aorta compound treated every 45 mins by chart recorder analysis; format: functional, tissue-based; details: Cavia porcellus, 0.75 h
Outline: (§1)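 Guinea pig aortic or pulmonary artery rings held at 19.6 mN resting tension and precontracted with 90 mM KCl. Compound added cumulatively every 45 min after a control period, with relaxation recorded on a chart recorder. Solvent-only effect subtracted. Mean ± SEM of 3–5 experiments; paired Student's t-test.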

[4] = test system: Ileum; test: Spasmolytic activity in potassium chloride-mediated precontracted guinea pig terminal ileum compound treated every 45 mins by chart recorder analysis; format: functional, tissue-based; details: Cavia porcellus, 0.75 h
Outline: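 Guinea pig terminal ileum held at 4.9 mN resting tension and precontracted with 60 mM KCl. Compound added cumulatively every 45 min after a control period, with relaxation recorded on a chart recorder. Solvent-only effect subtracted. Stocks in distilled water or DMSO. Mean ± SEM of 3–5 experiments.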

[5] = Vasodilating activity in potassium chloride-mediated precontracted guinea pig pulmonary artery compound treated every 45 mins by chart recorder analysis; format: functional, tissue-based, Cavia porcellus; outline: as §1
[6] = test system: Aorta; test: Vasodilating activity in potassium chloride-mediated precontracted guinea pig aorta at EC50 compound incubated in sealed tube filled with distilled water at room temperature for 24 hrs prior to testing by chart recorder analysis; format: functional, tissue-based; details: Cavia porcellus
Outline: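 Compound dissolved in distilled water and kept sealed at room temperature for 24 h. The solution was then added at a single concentration to guinea pig aortic rings precontracted with 90 mM KCl. Change in contraction force recorded on a chart recorder for 5 min. Mean ± SEM of three experiments.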

[7] = test system: Aorta; test: Vasodilating activity in potassium chloride-mediated precontracted guinea pig aorta at EC50 compound treated every 45 mins by chart recorder analysis in presence of 30 uM KATP channel inhibitor glibenclamide; format: functional
[8] = Stability of the compound in D2O assessed as degradation product ratio at 20 mg/ml at 20 degC after 24 hrs by 1H-NMR spectroscopic analysis; format: ADME
Outline: (§2)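 Compound dissolved in D2O and kept at 20 °C. 1H NMR spectra taken at 1, 3, 5, 7 and 24 h, in triplicate. Compound-to-degradation-product ratio (%) used to follow hydrolysis. Half-life obtained from an equation fitted to the time-course data. Mean ± SEM of three independent experiments.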

[9] = Half life of the compound in D2O at 20 mg/ml at 20 degC by 1H-NMR spectroscopic analysis; format: physicochemical; outline: as §2
[10] = test system: Aorta; test: Vasodilating activity in potassium chloride-mediated precontracted guinea pig aorta at EC50 compound treated every 45 mins by chart recorder analysis in presence of 100 uM eNOS inhibitor nitro-L-arginine; format: functional, tissue-based; details: Cavia porcellus
[11] = test system: Aorta; test: Vasodilating activity in potassium chloride-mediated precontracted guinea pig aorta at EC50 compound treated every 45 mins by chart recorder analysis in presence of 100 uM KATP channel inhibitor glibenclamide; format: functional
[12] = Stability of the compound in D2O assessed as compound remaining at 20 mg/ml at 20 degC after 24 hrs by 1H-NMR spectroscopic analysis; format: physicochemical; details: read-out: Stability; outline: as §2
[13] = Stability of the compound in D2O at 20 mg/ml at 20 degC measured over 24 hrs by 1H-NMR spectroscopic analysis; format: physicochemical; outline: as §2

EC50 [1] | EC50 [2] | EC50 [3] | EC50 [4] | EC50 [5] | Ratio [8] | half-life at 20 mg/ml [9] | remaining at 24 h, 20 mg/ml [12] | Stability [13] | Compound | Activity [6] | Activity ([7]; Cavia porcellus) | Activity [10] | Activity ([11]; Cavia porcellus) | Activity [7] | Activity [11]
> 100 µM | > 100 µM | > 100 µM | > 100 µM | > 100 µM | – | – | – | – | CC(C)OC(=O)n1ccnc1 | – | – | – | – | – | –
> 100 µM | 37 µM | > 100 µM | > 100 µM | > 100 µM | – | – | – | – | CCCOC(=S)OCCCN(C)C | – | – | – | – | – | –
> 100 µM | > 100 µM | > 100 µM | > 100 µM | > 100 µM | – | – | – | – | CCCOC(=S)N1CCN(C)CC1 | – | – | – | – | – | –
> 100 µM | 77 µM | 5.8 µM | > 100 µM | 24 µM | – | – | – | – | CC(=O)OCCSC(=S)n1ccnc1 | – | – | – | – | – | –
> 100 µM | > 100 µM | > 100 µM | > 100 µM | > 100 µM | – | – | – | – | CCOC(=S)N1CCN(C)CC1 | – | – | – | – | – | –
> 100 µM | 30 µM | 20 µM | 40 µM | 63 µM | – | – | – | – | S=C(SCc1ccccc1)n1ccnc1 | – | – | – | – | – | –
> 100 µM | 4.3 µM | > 100 µM | 17 µM | > 100 µM | – | – | – | – | CCCCOC(=S)OCCCN(C)C | – | – | – | – | – | –
> 100 µM | > 100 µM | 14 µM | > 100 µM | 24 µM | 0.09 | 12.3 h | 8% | – | Cl.S=C(OC1CCCCC1)n1ccnc1 | inactive | inactive | inactive | inactive | – | –
> 100 µM | > 100 µM | > 100 µM | > 100 µM | > 100 µM | – | – | – | – | CN(C)CCOC(=S)OCCN(C)C | – | – | – | – | – | –
16 µM | > 100 µM | 3.4 µM | 16 µM | 13 µM | – | – | – | – | Cc1nccn1C(=S)SCc1ccccc1 | – | – | – | – | – | –
> 100 µM | > 100 µM | > 100 µM | > 100 µM | > 100 µM | – | – | – | – | CCOC(=S)OCCCN(C)C | – | – | – | – | – | –
> 100 µM | > 100 µM | 16 µM | 32 µM | 20 µM | – | – | – | – | CCOC(=O)CCSC(=S)n1ccnc1 | – | – | – | – | – | –
> 100 µM | > 100 µM | 46 µM | 21 µM | > 100 µM | – | – | – | – | CC(C)OC(=S)n1ccnc1 | – | – | – | – | – | –
> 100 µM | > 100 µM | > 100 µM | > 100 µM | > 100 µM | – | – | – | – | CCOC(=S)OCCN(C)C | – | – | – | – | – | –
> 100 µM | 27 µM | 3 µM | 15 µM | 7.9 µM | – | – | – | – | COc1cc(CSC(=S)n2ccnc2)cc(OC)c1OC | – | – | – | – | – | –
> 100 µM | 56 µM | 23 µM | 26 µM | 25 µM | – | – | – | – | CSC(=S)n1c(C)nc2ccccc21 | – | – | – | – | – | –
> 100 µM | > 100 µM | 13 µM | 21 µM | 23 µM | – | – | – | – | CCCCOC(=S)n1ccnc1 | – | – | – | – | – | –
> 100 µM | 78 µM | 7.8 µM | 5.7 µM | 6.9 µM | – | – | – | Stable | CSC(=S)n1ccnc1.Cl | – | – | – | – | 50% | 50%
> 100 µM | 58 µM | > 100 µM | > 100 µM | > 100 µM | – | – | – | – | CCCOC(=S)OCCN(C)C | – | – | – | – | – | –
> 100 µM | > 100 µM | 30 µM | 21 µM | 100 µM | – | – | – | – | CCCOC(=S)n1ccnc1 | – | – | – | – | – | –
> 100 µM | > 100 µM | 6.3 µM | 9.5 µM | 11 µM | – | – | – | – | CSC(=S)n1ccnc1C | – | – | – | – | – | –
> 100 µM | > 100 µM | > 100 µM | > 100 µM | > 100 µM | – | – | – | – | S=C(N1CCCCC1)n1ccnc1 | – | – | – | – | – | –
> 100 µM | > 100 µM | 36 µM | 16 µM | > 100 µM | – | – | – | – | S=C(OC1CCCC1)n1ccnc1 | – | – | – | – | – | –
> 100 µM | > 100 µM | 13 µM | > 100 µM | 24 µM | – | – | – | – | COc1ccc(CSC(=S)n2ccnc2)cc1 | – | – | – | – | – | –
35 µM | 5.9 µM | > 100 µM | 16 µM | > 100 µM | – | – | – | – | CCCCCCOC(=S)OCCCN(C)C | – | – | – | – | – | –
> 100 µM | > 100 µM | 53 µM | 4.8 µM | 19 µM | 0.35 | 6.5 h | 26% | – | CCOC(=S)n1ccnc1.Cl | inactive | – | – | – | – | –
> 100 µM | > 100 µM | > 100 µM | > 100 µM | > 100 µM | – | – | – | – | O=C(OC1CCCCC1)n1ccnc1 | – | – | – | – | – | –
48 µM | 6.5 µM | 14 µM | 17 µM | 26 µM | – | – | – | – | CC(C)CN(CC(C)C)C(=S)n1ccnc1 | – | – | – | – | – | –

Compound | EC50 [1] | EC50 [2] | EC50 [3] | EC50 [4] | EC50 [5] | Ratio [8] | half-life at 20 mg/ml [9] | remaining at 24 h, 20 mg/ml [12] | Stability [13] | Activity [6] | Activity ([7]; Cavia porcellus) | Activity [10] | Activity ([11]; Cavia porcellus) | Activity [7] | Activity [11]
C[N+](C)(C)CCOC(=S)OCC[N+](C)(C)C | > 100 µM | > 100 µM | > 100 µM | > 100 µM | > 100 µM | – | – | – | – | – | – | – | – | – | –
